Results gathered from unrelated publications.
Lines come from different studies, so protocols differ.
Target: Tyrosine-protein kinase FRK (FRK, Homo sapiens, UniProt P42685)

Compound | assay | setting | remaining binding
CS(=O)(=O)N1CCCC(NC(=O)[C@H](CCC2CCCCC2)NC(=O)c2ccc(CNc3ncnc4c3nnn4-c3ccccc3)cc2)C1 (stereo partly shown) | cell-free assay, competition with immobilised ligand | 0.1 µM | 60%
O=C(c1ccc(Nc2ncc(Cl)c(-c3cc4ccccc4s3)n2)cc1)N1CCC(N2CCCC2)CC1 | binding, competition with immobilised ligand | 1 µM | 90%
CN(CCCC(F)(F)F)c1nccc(-c2cnn3ncccc23)n1 | binding | 1 µM | 93%
CCCOc1ccc([C@H]2[C@H](C(=O)O)[C@@H](c3ccc4c(c3)OCO4)CN2CC(=O)Nc2c(CC)cccc2CC)cc1 | cell-free assay, competition with immobilised ligand | 1 µM | 100%
N[C@H]1CCN(c2nccc(-c3cnn4ncccc34)n2)C1 | binding, competition with immobilised ligand | 1 µM | 100%
FC(F)(F)Oc1cccc(-c2cnc3ccc(-c4ccncc4)nn23)c1 | cell-free assay, competition with immobilised ligand | 5 µM | 59%
O=C(c1ccc(Nc2nccc(-c3cc4ccccc4s3)n2)cc1)N1CCC(N2CCCC2)CC1 | binding, competition with immobilised ligand | 1 µM | 83%
C=CC(=O)N1CCC(C(=O)NCC(=O)N2CCN(c3nc(-c4cnc(N)nc4C(F)F)nc(N4CCOCC4)n3)CC2)CC1 | binding, competition with immobilised ligand | 1 µM | 100%
CNC(=O)[C@@H]1CC[C@@H](n2c(-c3ccc4cnccc4c3)nc3ccc(C(=O)NCc4cccc(C(N)=O)c4)cc32)C1 | binding, competition with immobilised ligand | 1 µM | 100%
O=C(NCC1CCOCC1)c1n[nH]cc1NC(=O)c1c(F)cccc1F | binding, competition with immobilised ligand | 1 µM | 100%
COc1ccc2c(c1)O[C@@H](c1ccc(OC)c(OC)c1)C[C@H]2NC(=O)C1(c2ccc3c(c2)OC(F)(F)O3)CC1 | cell-free assay, competition with immobilised ligand | 1 µM | 100%
COc1cnc(Nc2cccc(S(N)(=O)=O)c2)nc1N1CCN(c2ccccc2)C(=O)C1 | binding, competition with immobilised ligand | 1 µM | 100%
Nc1c(C(=O)NCc2ccc(C(=O)NCCCC3CCCCC3)cc2)cnn1-c1ccccc1 | cell-free assay, competition with immobilised ligand | 0.1 µM | 100%
Cc1cnc(Nc2ccc(C(=O)N3CCC(N4CCCC4)CC3)cc2)nc1-c1cc2ccccc2s1 | binding, competition with immobilised ligand | 1 µM | 76%
COc1ccnn2ncc(-c3ccnc(N(C)C)n3)c12 | binding | 1 µM | 92%
CCN1CCN(Cc2ccc(C(=O)Nc3ccc(C)c(Oc4ccc5c(c4)CC(=O)N5)c3)cc2C(F)(F)F)CC1 | binding, competition with immobilised ligand | 1 µM | 13%
CN(C)c1nccc(-c2cnn3ncccc23)n1 | binding, competition with immobilised ligand | 1 µM | 100%
CN1CCN(c2cnc3c(C4CCN(C(=O)c5ccc(OC(F)(F)F)cc5N)CC4)ncnc3c2)CC1 | cell-free assay, competition with immobilised ligand | 1 µM | 100%
C[C@H]1CCN(c2nccc(-c3cnn4ncccc34)n2)C1 | binding | 1 µM | 100%
N#Cc1ccc(Nc2ccc3[nH]c(=O)[nH]c3c2)c(Cl)c1 | cell-free assay, competition with immobilised ligand | 1 µM | 73%
C[C@@H](c1ccc(-n2cnc3c(N)ncnc32)cc1)N1CCc2nn(C)c(Cc3ccccc3)c2C1=O | binding, competition with immobilised ligand | 0.1 µM | 91%
c1cnn2ncc(-c3ccnc(N4CCC45COC5)n3)c2c1 | binding | 1 µM | 82%
